M1 PAM: potentiates human M1 receptor response to acetylcholine | CHO-K1 hM1, Fluo-8 calcium fluorescence, ACh EC20; 0% = ACh EC20, 100% = maximal ACh | 0.088% of 360,000 active | P11229 | activation, % at 3 µM; in the data active = activation above about 19%, passing the limit was not always enough
Target sequence (P11229 whole entry, looked up): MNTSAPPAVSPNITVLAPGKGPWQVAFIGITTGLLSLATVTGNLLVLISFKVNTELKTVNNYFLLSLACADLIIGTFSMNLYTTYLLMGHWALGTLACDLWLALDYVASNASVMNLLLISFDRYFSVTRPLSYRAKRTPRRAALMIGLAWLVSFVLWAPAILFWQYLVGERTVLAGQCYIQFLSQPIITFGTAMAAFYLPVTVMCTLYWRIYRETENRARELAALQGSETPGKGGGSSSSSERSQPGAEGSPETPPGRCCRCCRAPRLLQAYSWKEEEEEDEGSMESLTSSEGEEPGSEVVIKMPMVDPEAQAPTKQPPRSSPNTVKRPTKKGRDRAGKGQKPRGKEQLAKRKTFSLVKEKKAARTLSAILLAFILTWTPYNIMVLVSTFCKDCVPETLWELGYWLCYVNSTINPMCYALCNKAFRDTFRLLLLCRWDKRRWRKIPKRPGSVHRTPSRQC
CHRM1 agonist: human M1 muscarinic receptor agonism. P11229. CHO-K1 hM1, Fluo-8 calcium fluorescence, agonist mode; 0% DMSO, 100% acetylcholine EC100. activation, % at 3 µM. 0.33% of 360,000 active. AID 588814;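 active = activation above the run's mean compound activation plus 3 SD, cut at about 16% in these data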;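 also: peak over basal fluorescence ratio within a 140 s kinetic read after compound addition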
M1 antag: blocks human M1 muscarinic receptor | AID 588852 | inhibition, % at 3 µM | CHO-K1 hM1, Fluo-8 calcium fluorescence, ACh EC80 antagonist | P11229 | 1.3% of 360,000 active;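 active = percent inhibition above its own plate's cutoff, namely the mean of that plate's compound wells plus 3 SD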;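 also: peak over basal fluorescence ratio during 140 s after agonist addition; 0% = ACh EC80 plus DMSO and 100% = DMSO alone without agonist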
M5 antag: antagonists of human muscarinic M5 receptor (CHRM5) | inhibition, % at 3 µM | 0.59% of 360,000 active | CHO-hM5 cells, Fluo-8 calcium fluorescence, ACh EC80 | P08912 | AID 624040;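 active = inhibition above a per-plate cutoff, the mean of that plate's test compounds plus 3 SD, cut at about 27% in these data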;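 also: 0% = acetylcholine EC80 with DMSO and 100% = DMSO without agonist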
M5 ag: agonists of human muscarinic M5 receptor (CHRM5); P08912; CHO-K1 hM5 cells, Fluo-8 calcium fluorescence; 0% DMSO wells, 100% maximal acetylcholine response; activation, % at 3 µM; 0.19% of 360,000 active;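 active = activation above the run's mean over test compounds plus 3 SD, cut at about 23% in these data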;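 also: signal is peak over basal fluorescence ratio across the kinetic read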
CHRM5 PAM: CHRM5 positive allosteric modulation; CHO-K1 hM5, Fluo-8 calcium, ACh EC20 PAM; 0% = ACh EC20, 100% = ACh EC100; 0.3% of 360,000 active; activation, % at 3 µM; P08912;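 active = activation above the run cutoff, the mean activation of all test compounds plus 3 SD, cut at about 18% in these data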
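Assay system: CHO-K1 hM5 cells. Also added: acetylcholine at EC20 concentration, added after compound. Dosing: 3 µM, single dose. Times: compound preincubation 140 s before EC20 acetylcholine addition. Signal: Fluo-8 calcium fluorescence. Measure: % activation relative to EC20 and EC100 ACh responses. Repeats: singlicate, one well per test compound.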
* marks the source's active call; other numbers are inactive results. Hits are enriched below; roughly 2.1% of the tested compounds scored in any of these assays.

Results for CCCN1C2CCCC1CC(NC(=O)c1ccccc1OCC)C2 (configuration not stated) ?
M1 PAM: -9; CHRM1 agonist: -5; M1 antag: 20; M5 antag: 0; M5 ag: -6; CHRM5 PAM: -2

Results for NC(=O)CC(NC(=O)Cc1cccc2ccccc12)c1ccc(NC2CC3CCC2C3)c([N+](=O)[O-])c1 (configuration not stated) ?
M1 PAM: 19; CHRM1 agonist: 4; M1 antag: -5; M5 antag: -7; M5 ag: 5; CHRM5 PAM: 19*

How did S=C(NCC1CCCO1)N1CCN(c2ccccc2)CC1 (configuration not stated) do in these assays?
M1 PAM: 4; CHRM1 agonist: -5; M1 antag: -5; M5 antag: 4; M5 ag: 0; CHRM5 PAM: -2

What do the screens show for `O=P(OC1CCCCC1)(OC1CCCCC1)C(Nc1ccccc1)c1cccnc1` (configuration not stated)?
M1 PAM: -8; CHRM1 agonist: -1; M1 antag: 24; M5 antag: 31*; M5 ag: 0; CHRM5 PAM: -19

What do the screens show for `O=C(Nc1ccon1)C1CCN(S(=O)(=O)c2cccs2)CC1`?
M1 PAM: -3; CHRM1 agonist: -4; M1 antag: -5; M5 antag: -6; M5 ag: -2; CHRM5 PAM: 5

What do the screens show for `CSc1nc(N)cc(=O)[nH]1`?
M1 PAM: -3; CHRM1 agonist: -2; M1 antag: 9; M5 antag: 6; M5 ag: 1; CHRM5 PAM: -1

How did O=C(COC(=O)CCc1nc2ccccc2c(=O)[nH]1)Nc1ccccc1OC(F)F do in these assays?
M1 PAM: 24*; CHRM1 agonist: 5; M1 antag: -15; M5 antag: 1; M5 ag: 4; CHRM5 PAM: 6

How did COc1ccc2[nH]c3c(NCCC4=CCCCC4)ncnc3c2c1 do in these assays?
M1 PAM: -9; CHRM1 agonist: 0; M1 antag: 23; M5 antag: 32*; M5 ag: 11; CHRM5 PAM: -31

How did O=C(NC1CCCCCCC1)c1cc(COc2ccc3ncccc3c2)on1 do in these assays?
M1 PAM: -18; CHRM1 agonist: -5; M1 antag: 49*; M5 antag: 36*; M5 ag: -4; CHRM5 PAM: -33

How did Cc1cc(NC(=O)CS(=O)(=O)c2cn(Cc3ccccc3Cl)c3ccccc23)no1 do in these assays?
M1 PAM: -1; CHRM1 agonist: 11; M1 antag: 7; M5 antag: 2; M5 ag: -4; CHRM5 PAM: -14

Results for Cc1cc(-c2ccccc2)[nH]c(=O)c1S(=O)(=O)c1ccc(Cl)cc1 ?
M1 PAM: 3; CHRM1 agonist: -1; M1 antag: -5; M5 antag: 4; M5 ag: 2; CHRM5 PAM: -3

Results for COc1ccc(CNC(=O)c2cc3c(s2)CS(=O)C3)cc1 (configuration not stated) ?
M1 PAM: 2; CHRM1 agonist: 0; M1 antag: -5; M5 antag: -3; M5 ag: -1; CHRM5 PAM: 1

Results for Cc1ccc(S(=O)(=O)c2nc(-c3cccs3)oc2NCCCN(C)C)cc1 ?
M1 PAM: -2; CHRM1 agonist: -5; M1 antag: 6; M5 antag: 0; M5 ag: -3; CHRM5 PAM: -3

How did COc1ccc2c(c1)OC[C@H]1[C@H]2N2C(=O)c3ccccc3NC(=O)[C@@]2(C)[C@H]1c1ccccc1 do in these assays?
M1 PAM: -31; CHRM1 agonist: -6; M1 antag: 75*; M5 antag: 12; M5 ag: -6; CHRM5 PAM: -20

Results for CC1Cc2ccccc2N1C(=O)CSc1nc2c(c(=O)n(C)c(=O)n2C)n1Cc1ccccc1 (configuration not stated) ?
M1 PAM: -18; CHRM1 agonist: -3; M1 antag: 41*; M5 antag: 16; M5 ag: 2; CHRM5 PAM: -11

How did COc1ccc(NC(=O)c2oc3ccc(S(=O)(=O)N4CCC5(CC4)OCCO5)cc3c2C)cc1 do in these assays?
M1 PAM: -22; CHRM1 agonist: 3; M1 antag: 34*; M5 antag: 19; M5 ag: 12; CHRM5 PAM: -24

Results for COc1ccc(C2=CC(=O)C[C@H](c3ccc(Cl)cc3)C2)cc1 ?
M1 PAM: -8; CHRM1 agonist: -5; M1 antag: 4; M5 antag: 12; M5 ag: -6; CHRM5 PAM: -8

What do the screens show for `Oc1ccc(Nc2nnc(-c3ccc(O)cc3)c3ccccc23)cc1`?
M1 PAM: -22; CHRM1 agonist: -8; M1 antag: 36*; M5 antag: 6; M5 ag: -4; CHRM5 PAM: -4

What do the screens show for `COc1ccc(NC(=S)N(CCCN2CCCC2)Cc2ccco2)cc1`?
M1 PAM: -20; CHRM1 agonist: -8; M1 antag: 36*; M5 antag: 13; M5 ag: -20; CHRM5 PAM: 0

Results for O=S(=O)(Nc1ccc(F)cc1)c1ccc(S(=O)(=O)N2CCOCC2)cc1 ?
M1 PAM: -6; CHRM1 agonist: 24*; M1 antag: 10; M5 antag: 0; M5 ag: 27*; CHRM5 PAM: -5

Results for Cc1cc(C)n(-c2cccc(F)n2)n1 ?
M1 PAM: 10; CHRM1 agonist: -5; M1 antag: 3; M5 antag: -1; M5 ag: 4; CHRM5 PAM: 19*

What do the screens show for `O=S(=O)(c1ccc(NC(=S)NCc2cccnc2)cc1)N1CCCCC1`?
M1 PAM: -17; CHRM1 agonist: 4; M1 antag: 44*; M5 antag: 18; M5 ag: 2; CHRM5 PAM: -27

Results for O=C(NCc1ccccc1)C(c1ccco1)N(C(=O)c1ccccn1)c1ccccc1 (configuration not stated) ?
M1 PAM: -4; CHRM1 agonist: -3; M1 antag: 4; M5 antag: 49*; M5 ag: -5; CHRM5 PAM: -9

Results for O=C(CSc1ccc(S(=O)(=O)N2CCOCC2)cn1)Nc1ccc(OC(F)F)cc1 ?
M1 PAM: -1; CHRM1 agonist: -2; M1 antag: 10; M5 antag: 11; M5 ag: 5; CHRM5 PAM: -9

Results for NC(=O)COC(=O)C1c2ccccc2Oc2ccccc21 ?
M1 PAM: 4; CHRM1 agonist: -5; M1 antag: -1; M5 antag: 3; M5 ag: -4; CHRM5 PAM: -2
